How the values were obtained:
[1] = Antiangiogenic activity in zebrafish embryo assessed as inhibition of intersegmental vessels growth after 24 hours by alkaline phosphatase staining; format: functional, tissue-based, Danio rerio
How it was run: (§1)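 Embryos at 24 hpf randomly distributed into wells and exposed 24 h. Intersegmental vessels visualized by GFP labeling plus endogenous alkaline phosphatase staining. Activity derived from inhibition ratio of angiogenesis versus 0.1% DMSO vehicle control. PTK787 positive control.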

[2] = Antiangiogenic activity in zebrafish embryo assessed as inhibition of intersegmental vessel growth at 10 ug/mL after 24 hours by alkaline phosphatase staining relative to control; format: functional, Danio rerio; how it was run: as §1
[3] = Antiangiogenic activity in zebrafish embryo assessed as inhibition of intersegmental vessel growth at 5 ug/mL after 24 hours by alkaline phosphatase staining relative to PTK787; format: functional, Danio rerio
[4] = Antiangiogenic activity in zebrafish embryo assessed as inhibition of intersegmental vessel growth at 3 ug/mL after 24 hours by alkaline phosphatase staining relative to control; format: functional, Danio rerio; how it was run: as §1
[5] = Antiangiogenic activity in zebrafish embryo assessed as inhibition of intersegmental vessel growth at 1 ug/mL after 24 hours by alkaline phosphatase staining relative to control; format: functional, Danio rerio; how it was run: as §1
[6] = Antiangiogenic activity in zebrafish embryo assessed as inhibition of intersegmental vessel growth at 0.1 ug/mL after 24 hours by alkaline phosphatase staining relative to control; format: functional, Danio rerio; how it was run: as §1

Row | IC50 [1] [µg/mL] | Compound | inhibition (INH) [2] [%] | inhibition (INH) [3] [%] | inhibition (INH) [4] [%] | inhibition (INH) [5] [%] | inhibition (INH) [6] [%]
1 | > 5 | C/C=C(\C)C(=O)O[C@@H]1/C(C)=C/[C@@]23O[C@@]2(C[C@H](C)[C@@H]3OC(=O)/C(C)=C/C)C(=O)[C@H](C)[C@@H](OC(C)=O)[C@@H]2[C@H]([C@@H]1OC(C)=O)C2(C)C | 5 | 5.8 | 5.8 | – | –
2 | > 5 | CC(=O)O[C@H]1[C@H]2[C@@H]([C@H](OC(C)=O)[C@@H](C)C(=O)[C@@]34C[C@H](C)[C@H](OC(C)=O)[C@]3(/C=C(\C)[C@H]1OC(=O)c1ccccc1)O4)C2(C)C | – | – | – | – | –
3 | > 5 | C/C=C(\C)C(=O)O[C@H]1[C@H]2[C@@H]([C@H](OC(C)=O)[C@@H](C)C(=O)[C@@]34C[C@H](C)[C@H](OC(=O)/C(C)=C/C)[C@]3(/C=C(\C)[C@H]1OC(=O)c1ccccc1)O4)C2(C)C | 12.2 | 1.1 | 4.7 | – | –
4 | > 5 | C/C=C(\C)C(=O)O[C@H]1[C@H]2[C@@H]([C@H](OC(C)=O)[C@@H](C)C(=O)[C@@]34C[C@H](C)[C@H](OC(=O)/C(C)=C/C)[C@]3(/C=C(\C)[C@H]1O)O4)C2(C)C | 4.7 | – | 3.6 | 2.9 | –
5 | > 5 | C/C=C(\C)C(=O)O[C@H]1[C@H]2[C@@H]([C@H](OC(C)=O)[C@@H](C)C(=O)[C@@]34C[C@H](C)[C@H](OC(=O)c5ccccc5)[C@]3(/C=C(\C)[C@H]1O)O4)C2(C)C | 3.2 | 0 | 5.4 | – | –
6 | > 5 | C/C=C(\C)C(=O)O[C@H]1[C@@H](C)C[C@@]23O[C@@]12/C=C(\C)[C@@H](O)[C@@H](OC(=O)c1ccccc1)[C@H]1[C@@H]([C@H](OC(C)=O)[C@@H](C)C3=O)C1(C)C | 4.7 | – | 3.6 | 4.7 | –

The remaining lines, values behind:

Row | Compound | IC50 [1] [µg/mL] | inhibition (INH) [2] [%] | inhibition (INH) [3] [%] | inhibition (INH) [4] [%] | inhibition (INH) [5] [%] | inhibition (INH) [6] [%]
7 | CC(=O)O[C@H]1[C@@H]2[C@H]([C@H](OC(=O)c3ccccc3)[C@H](O)/C(C)=C/[C@@]34O[C@@]3(C[C@@H](C)[C@@H]4OC(=O)c3ccccc3)C(=O)[C@@H]1C)C2(C)C | > 5 | 3.6 | – | 1.8 | 1.1 | –
8 | CC(=O)O[C@H]1[C@H]2[C@@H]([C@H](OC(C)=O)[C@@H](C)C(=O)[C@@]34C[C@H](C)[C@H](OC(=O)c5ccccc5)[C@]3(/C=C(\C)[C@H]1OC(=O)c1ccccc1)O4)C2(C)C | > 5 | 1.8 | – | 1.8 | 1.8 | –
9 | C/C=C(\C)C(=O)O[C@H]1[C@H]2[C@@H]([C@H](OC(C)=O)[C@@H](C)C(=O)[C@@]34C[C@@H](C)[C@H](OC(=O)c5ccccc5)[C@]3(/C=C(\C)[C@H]1O)O4)C2(C)C | > 5 | 0 | – | 1.1 | 5.4 | –
10 | CC(=O)O[C@H]1[C@@H]2[C@H]([C@H](OC(=O)c3ccccc3)[C@H](O)/C(C)=C/[C@@]34O[C@@]3(C[C@H](C)[C@@H]4OC(=O)c3ccccc3)C(=O)[C@@H]1C)C2(C)C | > 5 | 0 | – | 2.1 | 0 | –
11 | Clc1ccc(Nc2nnc(Cc3ccncc3)c3ccccc23)cc1.O=C(O)CCC(=O)O | 0.15 | 100 | – | – | 95.5 | 34.6

Reference: ChEMBL document CHEMBL1152928, “Ingol and ingenol diterpenes from the aerial parts of Euphorbia royleana and their antiangiogenic activities” (J Nat Prod, 2009)
